TRPC6 act = activators of mouse TRPC6 channel | hit rate 0.13% among 310,000 | B-score at 10 µM | Q61143 | AID 2550 | HEK293-TRPC6 membrane potential dye fluorescence; hits give high values;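 active means B-score of the integrated fluorescence ratio above library mean plus 3 SD, and starting fluorescence ratio within library mean plus 5 SD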;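 further: higher score means more depolarization so channel activation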
TRPC6 inh = inhibitors of mouse TRPC6 channel. Q61143. HEK293-TRPC6, membrane potential dye, ACh-evoked depolarization; hits give low values. B-score at 10 µM. hit rate 1.1% among 310,000. AID 2553;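 active means B-score under library mean minus 3 SD, initial fluorescence not abnormally high, positive integrated signal ratio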;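 further: B-score derived from integrated fluorescence ratio over the kinetic read; more negative B-score means stronger inhibition of depolarization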
TRPC4 act = opens the mouse TRPC4 cation channel; Q9QUQ5; HEK293 TRPC4beta/mu-opioid, Fluo4 calcium fluorescence; hits give high values; B-score at 10 µM; hit rate 0.49% among 310,000; AID 2237;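 active means B-score above 5 SD of library B-scores, and initial fluorescence ratio not above library mean plus 5 SD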;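 further: positive B-score marks a calcium rise read as TRPC4 activation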
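Assay system: HEK293 cells stably co-expressing mouse TRPC4beta and mu-opioid receptor / Timing: Fluo4 dye loading 45 min at room temperature, 110 s recording / Signal: Fluo4 calcium-sensitive dye fluorescence, kinetic, 1 Hz baseline / Read-out: integrated baseline-normalised fluorescence ratio, converted to per-well B score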
TRPC4 potent = allosteric potentiators of mouse TRPC4 channel; B-score at 10 µM; AID 2227; hit rate 0.42% among 310,000; Q9QUQ5; HEK293 TRPC4beta/mu-opioid, DAMGO EC20, Fluo-4 Ca2+ flux; hits give high values;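 active means B-score of calcium response area above 5 SD of library B-scores, with initial fluorescence ratio within 5 SD of library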;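 further: B-score of integrated fluorescence ratio over time as area under calcium response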
TRPC4 inh = TRPC4 (mouse) channel inhibition; Q9QUQ5; B-score at 10 µM; HEK293 TRPC4beta/mu-opioid, DAMGO-evoked Fluo4 calcium flux; hits give low values; hit rate 0.39% among 300,000;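 active means B-score over 3 SD under the library average, no early fluorescence shift, positive overall ratio signal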
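Assay system: HEK293 cells with stable TRPC4beta plus mu-opioid receptor expression; Probe or stimulus: DAMGO in two steps, submaximal then maximal; Dosing: single-point compound dosing; Measured by: Fluo4 calcium-dye fluorescence, kinetic read; Read-out basis: B score from integrated Fluo4 fluorescence ratio.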
TRPC4 sel inh 2 = mouse TRPC4 off-target activity of TRPC6 inhibitors, second screen | HEK293 TRPC4/MOR, membrane potential dye fluorescence; channel activated by saturating DAMGO dose | inhibition, % at 10 µM | hit rate 42% among 920 | shares compounds with TRPC6 inh;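 active means compounds whose fluorescence signal differed from control wells by over 3 SD, either direction, in both duplicate plates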
TRPC4 spec = selectivity of TRPC6 inhibitors: effect on mouse TRPC4. shares compounds with TRPC6 inh. HEK293 TRPC4/mu-opioid, membrane potential fluorescence. hit rate 61% among 920. AID 2777. activity change, negative = inhibition, % at 10 µM;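 active means rise or fall in signal beyond 3 SD of buffer-only wells in both replicate plates, either sign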;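 further: integrated kinetic ratio of fluorescence range over baseline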
HEK293 MPD ctr 2-1 = second counter-screen for TRPC6 inhibitors: parental HEK293 cells; shares compounds with TRPC6 inh; parental HEK293 membrane potential dye fluorescence; maximal acetylcholine challenge after compound addition; signal change vs control, % at 10 µM; hit rate 31% among 920; AID 2779;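 active means membrane potential signal moving either way by over 3 SD of the maximum-effect control, in both duplicate plates, meaning non-specific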
HEK293 MPD ctr-1 = parental HEK293 nonspecific activity of TRPC6 inhibitors. parental HEK293 membrane potential dye fluorescence. AID 2780. membrane potential signal change, % at 10 µM. shares compounds with TRPC6 inh. hit rate 60% among 920;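 active means membrane potential signal shifting up or down by more than 3 SD of buffer-only wells, on both duplicate plates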
HEK293 MPD ctr-2 = parental HEK293 nonspecific activity of TRPC6 modulators; shares compounds with TRPC6 inh; AID 488924; membrane potential dye fluorescence; membrane potential signal change, % at 10 µM; hit rate 51% among 2,400;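 active means membrane potential signal moves up or down beyond 5 SD from buffer-only wells, on both duplicate plates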
HEK293 MPD ctr 2-2 = second counter-screen for TRPC6 modulators: effect in parental HEK293 cells. shares compounds with TRPC6 inh. hit rate 14% among 2,400. inhibition, % at 10 µM. AID 488926. membrane potential dye fluorescence; after compound, maximal acetylcholine stimulation;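 active means membrane potential signal drops by more than 5 SD from the mean control signal, in both duplicate plates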;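 further: plate controls were acetylcholine ECmax control wells for no effect and buffer only wells for full effect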
TRPC4/MOR mod = tests whether TRPC6 modulators also affect mouse TRPC4. HEK293 TRPC4/mu-opioid, membrane potential fluorescence. percent change from control (negative = decrease, positive = increase), % at 10 µM. shares compounds with TRPC6 inh. hit rate 69% among 2,400;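 active means membrane potential signal moved up or down beyond 5 SD of buffer control wells, in both duplicate plates, actives on both sides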;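 further: plate controls were assay buffer wells for no effect and DAMGO maximal-effect wells for full effect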
TRPC4/MOR inh 2 = second check of whether TRPC6 modulators also affect mouse TRPC4 | hit rate 55% among 2,400 | AID 488928 | shares compounds with TRPC6 inh | HEK293 TRPC4/mu-opioid, membrane potential dye fluorescence; stimulated with maximal-effect DAMGO | inhibition, % at 10 µM;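 active means drop in membrane potential signal beyond 5 SD of the control wells in both duplicate plates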;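 further: TRPC4 counter screen for TRPC6 hits run under conditions tuned for TRPC6 not TRPC4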
TRPC6 inh conf = mouse TRPC6 inhibitor confirmation; inhibition, % at 10 µM; HEK293-TRPC6, membrane potential dye, ACh-evoked depolarization; hit rate 43% among 3,300; AID 488960; shares compounds with TRPC6 inh;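 active means fluorescence ratio falls more than 5 SD below the full-stimulation control mean, in both duplicate runs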;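 further: integrated fluorescence ratio of peak minus minimum over baseline after agonist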
TRPC6 act conf = mouse TRPC6 activator confirmation | shares compounds with TRPC6 inh | HEK293-TRPC6 membrane potential dye fluorescence, FDSS | activation, % at 10 µM | hit rate 11% among 2,800 | AID 488961;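 active means ratio signal rise beyond 5 SD above unstimulated control wells' mean, seen in both duplicate runs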;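 further: plate controls were buffer EC0 wells for no effect and acetylcholine ECmax response for full effect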
* hit, by the source's call; i = inactive; . = no result shown. Compounds with a hit are over-represented: about 2.3% of the library has one in this group of screens.

SMILES | TRPC6 act | TRPC6 inh | TRPC4 act | TRPC4 potent | TRPC4 inh | HEK293 MPD ctr-2 | HEK293 MPD ctr 2-2 | TRPC4/MOR mod | TRPC4/MOR inh 2 | TRPC6 inh conf | TRPC6 act conf | others
CCNS(=O)(=O)c1cc(OC)c(Cl)cc1OC | i | i | i | i | i | . | . | . | . | . | .
Cc1cccc(NC(=O)COc2ccc(/C=C\c3[nH]c(=O)[nH]c(=O)c3[N+](=O)[O-])cc2)c1 | 14* | i | i | i | i | i | i | i | i | i | i
Cc1ccc(C(=O)N2CCN(S(=O)(=O)c3ccc(C(C)C)cc3)CC2)s1 | 15* | -13* | i | i | i | i | i | i | i | i | i
Nc1nc(N2CCCCC2)nc2ccccc12 | i | -11* | i | i | -8* | -212%* | i | -42%* | 92%* | 70%* | i
CCCCN(CCCC)CCCNC(=O)C12CN(Cc3ccccc3)CC1C(c1cccc([N+](=O)[O-])c1)=NO2 (centres undefined) | i | -7.5* | i | i | i | . | . | . | . | i | i | TRPC4 sel inh 2=60%*;TRPC4 spec=i;HEK293 MPD ctr 2-1=i;HEK293 MPD ctr-1=i
CCCN(CCC)CCCNC(=S)Nc1ccc2nc(N3CCCC3)cc(C)c2c1 | i | -8* | i | i | i | . | . | . | . | i | i | TRPC4 sel inh 2=i;TRPC4 spec=-15%*;HEK293 MPD ctr 2-1=19%*;HEK293 MPD ctr-1=-166%*
CCOC(=O)c1cn(Cc2ccccc2)c2cc(C)nn2c1=O | i | i | i | i | i | . | . | . | . | . | .
Cc1cc(C)n(S(=O)(=O)c2ccc(F)cc2)n1 | i | i | i | i | i | . | . | . | . | . | .
C=CCNC(=O)c1onc(CSc2cccc(OC)c2)c1C(=O)NCC=C | i | i | i | i | i | . | . | . | . | . | .
CCOC(=O)c1c(C)cc(C)n2c1nc1ccccc12 | i | -8.1* | i | i | i | . | . | . | . | i | i | TRPC4 sel inh 2=i;TRPC4 spec=-21%*;HEK293 MPD ctr 2-1=i;HEK293 MPD ctr-1=-250%*
Cn1c(SCC(=O)N2CCOCC2)nc2sc3c(c2c1=O)CCCC3 | i | -8.8* | i | i | i | . | . | . | . | i | i | TRPC4 sel inh 2=i;TRPC4 spec=i;HEK293 MPD ctr 2-1=i;HEK293 MPD ctr-1=i
O=C(OCC(=O)N1CCN(C(=O)c2ccco2)CC1)c1cc(-c2ccc(Cl)c(Cl)c2Cl)nc2ccccc12 | i | i | i | i | i | . | . | . | . | . | .
Cc1ccc(-c2n[nH]c(=S)n2Cc2ccccc2)cc1 | i | -5* | i | i | i | i | i | i | i | i | i

Screens from PubChem BioAssay.
